Data set [1] concerns the target Vascular endothelial growth factor receptor 2 (Homo sapiens, UniProt P35968). Briefly: Inhibition of VEGFR2 in HUVEC cells assessed as reduction in STAT3 phosphorylation at 20 to 40 nM incubated for 48 hrs by Western blot analysis. Format: cell-based. The procedure, abridged: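 HUVECs were maintained in 1640 medium with 10% FBS. They were treated with graded concentrations for 48 h, PBS-washed and lysed in RIPA buffer. Immunoblots were probed for total and phospho VEGFR2, STAT3, Akt, Erk1 and Src, each at 1:1000. β-actin served as loading control.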

Data set [2] concerns T47D. Briefly: Inhibition of colony formation in human T47D cells at 20 to 40 nM incubated for 5 days by crystal violet staining based light microscopy. It is filed as functional, cell-based. The procedure, abridged:
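MDA-MB-231, T-47D, SiHa and HeLa cells seeded at 4×10^3/well and cultured with varying concentrations of drug or vehicle for 5 days. Fixed in 20% methanol, stained with 0.5% crystal violet, photographed under light microscopy. DMEM (T-47D) with 10% FBS, 37°C, 5% CO2.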

The next data set deals with HeLa. Kind of data set: Induction of apoptosis in human HeLa cells assessed as decrease in Ki67 expression at 40 to 80 nM incubated for 48 hrs by Western blot analysis. Format: functional, cell-based. The procedure, abridged: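 Cells were treated for 48 h, washed three times with PBS, and lysed in RIPA buffer. Immunoblots used anti-Rb, anti-phospho-Rb, anti-Ki67 and anti-Bcl-2 (each 1:1000), with β-actin as loading control.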

Data set [3] concerns the target Serine/threonine-protein kinase Chk2 (Homo sapiens) (UniProt O96017). Briefly: Inhibition of recombinant human CHK2 (5 to end residues) at 1 uM using KKKVSRSGLYRSP as substrate incubated for 40 mins in presence of [gamma-33P]-ATP by scintillation counting method relative to control. The procedure, abridged: (§1)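 Kinase panel profiling at 1 μM performed by Eurofins KinaseProfiler; percent inhibition reported as mean of two independent experiments.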

Data set [4] deals with Tyrosine-protein kinase Fes/Fps (Homo sapiens) (UniProt P07332). Kind of data set: Inhibition of recombinant human FES (2 to end residues) at 1 uM using poly(Glu, Tyr) 4:1 as substrate incubated for 40 mins in presence of [gamma-33P]-ATP by scintillation counting method relative to control.
The target of data set [5] is Epithelial discoidin domain-containing receptor 1 (Homo sapiens) (UniProt Q08345). Briefly: Inhibition of recombinant human DDR1 (492 to end residues) at 1 uM using KKKSPGEYVNIEFG as substrate incubated for 40 mins in presence of [gamma-33P]-ATP by scintillation counting method relative to control. The procedure, abridged: as §1
Chain of Epithelial discoidin domain-containing receptor 1 (Homo sapiens) (Q08345 whole entry, the tested form may be a part): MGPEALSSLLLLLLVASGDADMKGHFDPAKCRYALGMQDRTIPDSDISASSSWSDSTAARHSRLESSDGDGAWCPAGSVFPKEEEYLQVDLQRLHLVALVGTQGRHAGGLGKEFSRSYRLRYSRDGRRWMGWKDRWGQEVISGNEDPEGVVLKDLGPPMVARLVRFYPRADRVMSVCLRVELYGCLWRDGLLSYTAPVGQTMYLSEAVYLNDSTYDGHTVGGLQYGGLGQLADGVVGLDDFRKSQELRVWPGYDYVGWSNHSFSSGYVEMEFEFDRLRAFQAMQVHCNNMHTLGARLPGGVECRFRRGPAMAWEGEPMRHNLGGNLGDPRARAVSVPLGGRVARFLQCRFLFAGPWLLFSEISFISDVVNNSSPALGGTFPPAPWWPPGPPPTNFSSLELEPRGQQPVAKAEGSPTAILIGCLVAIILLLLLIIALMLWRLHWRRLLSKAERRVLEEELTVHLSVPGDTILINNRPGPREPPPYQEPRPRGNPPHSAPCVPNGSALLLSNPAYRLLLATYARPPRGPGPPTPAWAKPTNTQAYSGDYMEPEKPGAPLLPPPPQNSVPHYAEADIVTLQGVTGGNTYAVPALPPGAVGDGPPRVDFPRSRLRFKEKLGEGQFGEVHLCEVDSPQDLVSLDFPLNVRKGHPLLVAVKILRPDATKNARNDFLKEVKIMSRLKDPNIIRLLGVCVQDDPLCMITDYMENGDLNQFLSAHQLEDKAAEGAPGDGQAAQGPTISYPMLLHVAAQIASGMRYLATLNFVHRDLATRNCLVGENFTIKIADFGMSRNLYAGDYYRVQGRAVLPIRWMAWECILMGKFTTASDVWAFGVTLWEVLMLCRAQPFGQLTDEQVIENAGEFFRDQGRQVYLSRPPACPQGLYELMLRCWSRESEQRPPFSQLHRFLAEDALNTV
Data set [6] deals with Serine/threonine-protein kinase/endoribonuclease IRE1 (Homo sapiens) (UniProt O75460). Briefly: Inhibition of recombinant human IRE1 (465 to end residues) at 1 uM using myelin basic protein as substrate incubated for 40 mins in presence of [gamma-33P]-ATP by scintillation counting method relative to control.
Data set [7] has as its target Mitogen-activated protein kinase kinase kinase 11 (Homo sapiens) (UniProt Q16584). Briefly: Inhibition of recombinant human MLK3 at 1 uM incubated for 40 mins in presence of [gamma-33P]-ATP by scintillation counting method relative to control.
Data set [8] addresses Serine/threonine-protein kinase PLK1 (Homo sapiens) (UniProt P53350). Kind of data set: Inhibition of recombinant human full length PLK1 at 1 uM using casein as substrate incubated for 40 mins in presence of [gamma-33P]-ATP by scintillation counting method relative to control.
In data set [9] the target is Eukaryotic translation initiation factor 2-alpha kinase 3 (Homo sapiens) (UniProt Q9NZJ5). Briefly: Inhibition of recombinant human PEK (536 to end residues) at 1 uM using RSRSRSRSRSRSRSR as substrate incubated for 40 mins in presence of [gamma-33P]-ATP by scintillation counting method relative to control.
Chain of Eukaryotic translation initiation factor 2-alpha kinase 3 (Homo sapiens) (Q9NZJ5 whole entry): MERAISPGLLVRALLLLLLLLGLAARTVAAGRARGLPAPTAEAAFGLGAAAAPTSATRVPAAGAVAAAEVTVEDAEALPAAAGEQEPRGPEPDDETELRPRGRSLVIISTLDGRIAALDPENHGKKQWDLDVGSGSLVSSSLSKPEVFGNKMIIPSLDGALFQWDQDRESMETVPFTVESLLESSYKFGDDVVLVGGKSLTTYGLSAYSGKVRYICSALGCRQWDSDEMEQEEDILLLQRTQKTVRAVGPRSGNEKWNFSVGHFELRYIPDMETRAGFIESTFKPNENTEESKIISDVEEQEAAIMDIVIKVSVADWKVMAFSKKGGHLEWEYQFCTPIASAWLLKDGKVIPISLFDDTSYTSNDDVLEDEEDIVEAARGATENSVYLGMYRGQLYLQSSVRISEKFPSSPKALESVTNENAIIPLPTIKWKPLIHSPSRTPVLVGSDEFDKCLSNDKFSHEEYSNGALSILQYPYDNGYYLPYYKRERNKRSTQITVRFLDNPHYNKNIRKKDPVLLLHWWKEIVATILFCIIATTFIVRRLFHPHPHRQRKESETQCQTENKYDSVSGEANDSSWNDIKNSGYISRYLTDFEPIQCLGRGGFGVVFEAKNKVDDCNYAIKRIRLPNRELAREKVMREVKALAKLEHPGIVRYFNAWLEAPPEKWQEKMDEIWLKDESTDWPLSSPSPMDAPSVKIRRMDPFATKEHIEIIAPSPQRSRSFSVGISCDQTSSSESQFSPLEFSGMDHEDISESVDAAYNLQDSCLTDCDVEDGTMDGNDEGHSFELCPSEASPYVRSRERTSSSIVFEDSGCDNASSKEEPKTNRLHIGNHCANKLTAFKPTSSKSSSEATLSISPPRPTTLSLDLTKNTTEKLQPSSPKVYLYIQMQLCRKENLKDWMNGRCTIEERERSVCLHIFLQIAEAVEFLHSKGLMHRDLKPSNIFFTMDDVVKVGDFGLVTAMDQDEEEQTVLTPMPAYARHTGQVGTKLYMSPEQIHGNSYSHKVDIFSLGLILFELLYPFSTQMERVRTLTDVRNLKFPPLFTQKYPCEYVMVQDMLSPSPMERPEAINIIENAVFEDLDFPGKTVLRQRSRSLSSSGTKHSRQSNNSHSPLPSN
In data set [10] the target is Serine/threonine-protein kinase Sgk3 (Homo sapiens) (UniProt Q96BR1). Kind of data set: Inhibition of recombinant human SGK3 (119 to end residues) at 1 uM using GRPRTSSFAEGKK as substrate incubated for 40 mins in presence of [gamma-33P]-ATP by scintillation counting method relative to control.
Data set [11] has as its target Tyrosine-protein kinase Srms (Homo sapiens) (UniProt Q9H3Y6). Briefly: Inhibition of recombinant human SRMS at 1 uM incubated for 40 mins in presence of [gamma-33P]-ATP by scintillation counting method relative to control.
Data set [12] deals with [Pyruvate dehydrogenase (acetyl-transferring)] kinase isozyme 4, mitochondrial (Homo sapiens) (UniProt Q16654). Kind of data set: Inhibition of recombinant human full length PDHK4 at 1 uM using KKKYHGHSMSDPGVSYRT as substrate incubated for 40 mins in presence of [gamma-33P]-ATP by scintillation counting method relative to control. The procedure, abridged:
(§2)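 Tested at a single 1 uM in an outsourced commercial kinase-profiling panel, read as percent inhibition. Each value is the mean of two independent experiments.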

For data set [13], the target named is Fibroblast growth factor receptor 4 (Homo sapiens) (UniProt P22455). Briefly: Inhibition of recombinant human FGFR4 (442 to 755 residues) at 1 uM using poly(Glu, Tyr) 4:1 as substrate incubated for 40 mins in presence of [gamma-33P]-ATP by scintillation counting method relative to control. The procedure, abridged: as §2
Data set [14] has as its target PI3-kinase p110-delta/p85-alpha (Homo sapiens) (UniProt P27986+O00329). Briefly: Inhibition of recombinant human full length PI3K p110delta/p85alpha at 1 uM using phosphatidylinositol-4, 5-bisphosphate as substrate incubated for 40 mins in presence of [gamma-33P]-ATP by scintillation counting method relative to control. It is filed as protein-complex assay.
Data set [15] can be described thus: Toxicity in BALB/c mouse assessed as effect on blood parameter by measuring basophils content at 40 mg/kg, po administered once two days for 4 times by hematology analyzer. Particulars: in vivo.
The subject of data set [16] is T47D. Briefly: Induction of apoptosis in human T47D cells assessed as decrease in Bcl2 expression at 40 nM incubated for 48 hrs by Western blot analysis. Format: functional, cell-based. The procedure, abridged:
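Cancer cells were exposed to graded concentrations for 48 h, washed three times in PBS and lysed in RIPA buffer. Immunoblots were probed with anti-Rb, anti-phospho-Rb, anti-Ki67 and anti-Bcl-2, each at 1:1000. β-actin served as loading control.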

The subject of the next data set is HUVEC. Briefly: Antiproliferative activity against HUVEC cells assessed as reduction in cell viability at 40 nM measured upto 72 hrs by CCK8 assay. It is filed as functional, cell-based. The settings on record: Homo sapiens. The procedure, abridged: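 HUVECs, 3×10³ cells/well, kept in 1640 medium with 10% FBS at 37°C and 5% CO₂. Cells were treated at 20 or 40 nM or vehicle, and viability was read by CCK-8 (absorbance 450 nm) at 0, 12, 24, 36, 48, 60 and 72 h. Five replicates per sample.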

Data set [17] has as its system T47D. Kind of data set: Antiproliferative activity against human T47D cells assessed as reduction in cell viability at 40 nM incubated for 48 hrs by EdU staining based laser scanning confocal microscopy. Format: functional. The procedure, abridged:
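Cells, 5×10^4, were seeded in 24-well plates and treated for 48 h. They were then labeled using an EdU Apollo 488 imaging kit with Hoechst 33342 nuclear stain and imaged by laser scanning confocal microscopy. Percent EdU-positive cells = EdU-positive/Hoechst-stained × 100%.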

The source made the active and inactive calls. The calls are words filed in the database; no cut-off is given here.

Chain of Serine/threonine-protein kinase Chk2 (Homo sapiens) (O96017 whole entry): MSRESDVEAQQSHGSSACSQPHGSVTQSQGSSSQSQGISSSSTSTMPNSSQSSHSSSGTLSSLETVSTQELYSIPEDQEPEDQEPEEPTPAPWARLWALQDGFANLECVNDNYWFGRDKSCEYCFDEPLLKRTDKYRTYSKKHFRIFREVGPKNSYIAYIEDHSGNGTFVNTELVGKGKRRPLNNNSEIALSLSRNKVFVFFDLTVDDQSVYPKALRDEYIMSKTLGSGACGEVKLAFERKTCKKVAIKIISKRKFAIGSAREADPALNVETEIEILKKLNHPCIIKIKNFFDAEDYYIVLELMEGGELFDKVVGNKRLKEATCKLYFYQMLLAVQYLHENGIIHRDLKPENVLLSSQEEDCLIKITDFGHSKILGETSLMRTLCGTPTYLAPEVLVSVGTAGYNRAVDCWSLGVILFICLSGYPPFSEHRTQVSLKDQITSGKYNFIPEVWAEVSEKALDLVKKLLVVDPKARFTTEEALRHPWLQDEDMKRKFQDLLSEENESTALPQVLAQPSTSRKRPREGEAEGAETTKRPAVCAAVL
Chain of [Pyruvate dehydrogenase (acetyl-transferring)] kinase isozyme 4, mitochondrial (Homo sapiens) (Q16654 whole entry, looked up): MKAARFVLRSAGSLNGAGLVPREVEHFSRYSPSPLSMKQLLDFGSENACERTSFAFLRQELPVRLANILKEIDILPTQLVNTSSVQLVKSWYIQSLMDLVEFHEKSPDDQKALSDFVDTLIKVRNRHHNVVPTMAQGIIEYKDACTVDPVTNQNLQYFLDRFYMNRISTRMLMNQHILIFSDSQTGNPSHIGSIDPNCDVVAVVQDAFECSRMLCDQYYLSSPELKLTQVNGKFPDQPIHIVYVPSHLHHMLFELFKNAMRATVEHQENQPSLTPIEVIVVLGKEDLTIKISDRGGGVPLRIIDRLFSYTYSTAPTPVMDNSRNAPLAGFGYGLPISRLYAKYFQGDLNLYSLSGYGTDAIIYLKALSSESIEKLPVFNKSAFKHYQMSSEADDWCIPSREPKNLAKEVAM
Chain of Vascular endothelial growth factor receptor 2 (P35968 whole entry): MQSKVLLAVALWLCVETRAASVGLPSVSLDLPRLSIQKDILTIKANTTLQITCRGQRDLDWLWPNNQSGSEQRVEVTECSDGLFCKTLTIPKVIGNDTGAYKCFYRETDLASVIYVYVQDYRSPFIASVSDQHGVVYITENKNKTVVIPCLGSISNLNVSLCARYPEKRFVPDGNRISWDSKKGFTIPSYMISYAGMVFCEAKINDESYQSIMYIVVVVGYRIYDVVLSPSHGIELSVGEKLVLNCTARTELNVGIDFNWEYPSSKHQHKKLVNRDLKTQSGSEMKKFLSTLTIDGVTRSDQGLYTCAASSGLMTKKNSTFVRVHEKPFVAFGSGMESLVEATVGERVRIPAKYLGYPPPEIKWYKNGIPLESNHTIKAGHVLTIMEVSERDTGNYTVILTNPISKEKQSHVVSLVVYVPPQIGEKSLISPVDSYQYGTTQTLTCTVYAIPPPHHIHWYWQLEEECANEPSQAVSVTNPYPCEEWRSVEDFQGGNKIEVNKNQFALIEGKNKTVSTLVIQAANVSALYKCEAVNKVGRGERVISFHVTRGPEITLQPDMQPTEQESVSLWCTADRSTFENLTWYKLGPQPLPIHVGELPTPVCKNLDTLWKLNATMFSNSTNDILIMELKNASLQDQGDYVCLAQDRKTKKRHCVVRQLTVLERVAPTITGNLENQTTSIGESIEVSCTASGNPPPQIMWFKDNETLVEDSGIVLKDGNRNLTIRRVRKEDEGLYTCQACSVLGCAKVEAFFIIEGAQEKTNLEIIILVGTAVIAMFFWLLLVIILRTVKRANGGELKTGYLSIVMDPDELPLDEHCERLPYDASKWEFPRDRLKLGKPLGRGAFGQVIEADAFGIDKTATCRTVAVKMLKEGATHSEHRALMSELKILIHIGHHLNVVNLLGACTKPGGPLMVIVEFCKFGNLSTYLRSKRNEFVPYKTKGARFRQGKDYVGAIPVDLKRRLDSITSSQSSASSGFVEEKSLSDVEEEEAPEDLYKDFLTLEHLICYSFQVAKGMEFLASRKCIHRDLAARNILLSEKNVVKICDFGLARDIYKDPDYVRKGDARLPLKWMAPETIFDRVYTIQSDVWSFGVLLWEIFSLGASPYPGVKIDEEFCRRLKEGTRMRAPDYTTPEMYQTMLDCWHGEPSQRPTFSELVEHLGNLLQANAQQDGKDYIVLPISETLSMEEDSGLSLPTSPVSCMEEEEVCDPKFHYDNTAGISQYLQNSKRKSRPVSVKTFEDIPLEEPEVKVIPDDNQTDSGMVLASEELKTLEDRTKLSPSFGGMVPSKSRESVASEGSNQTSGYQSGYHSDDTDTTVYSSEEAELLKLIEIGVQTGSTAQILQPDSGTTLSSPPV
Chain of Tyrosine-protein kinase Srms (Homo sapiens) (Q9H3Y6 whole entry): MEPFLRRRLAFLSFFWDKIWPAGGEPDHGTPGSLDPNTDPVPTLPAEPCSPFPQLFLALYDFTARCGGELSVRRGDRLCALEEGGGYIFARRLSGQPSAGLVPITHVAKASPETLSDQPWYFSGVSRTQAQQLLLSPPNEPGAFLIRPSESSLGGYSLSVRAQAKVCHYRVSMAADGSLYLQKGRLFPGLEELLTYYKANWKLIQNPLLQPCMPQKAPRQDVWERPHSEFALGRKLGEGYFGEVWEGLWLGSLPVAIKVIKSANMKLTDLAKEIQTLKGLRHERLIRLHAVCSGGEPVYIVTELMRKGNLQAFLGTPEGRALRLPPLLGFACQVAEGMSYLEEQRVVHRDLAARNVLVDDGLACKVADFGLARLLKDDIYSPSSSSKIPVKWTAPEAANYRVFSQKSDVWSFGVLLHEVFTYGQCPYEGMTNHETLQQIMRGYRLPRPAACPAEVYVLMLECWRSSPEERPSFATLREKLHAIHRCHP

With `Cc1ccc(NC(=O)C2(C(=O)Nc3ccc(Nc4ncc(F)c(-c5cc(F)c6nc(C)n(C(C)C)c6c5)n4)cc3)CC2)cc1`, the inhibition entry (in data set [1]; in the data set on T47D [2]) was “Active” throughout. Also, the outcome in the data set with HeLa was Active. Moreover, the inhibition in data set [3] was 22%; in data set [4], 89%; in data set [5], 73%; in data set [6], 33%; in data set [7], -2%; in data set [8] it was 23%. For the same compound, the inhibition in data set [9] stood at 2%; in data set [10], 11%; in [11] it was 4%; in data set [12], 0%; in [13], 0%; in data set [14], 12%. Also, in [15], the Activity entry is listed as “Non-Toxic”.

As to `COc1cc2nccc(Oc3ccc(NC(=O)C4(C(=O)Nc5ccc(F)cc5)CC4)cc3)c2cc1OC` [CABOZANTINIB], the result in the data set on T47D [16] was Active. Also, the inhibition result in the data set on HUVEC and with T47D [17] was “Active” throughout.
